We go through 2 molecules from ChEMBL document CHEMBL1938298, “Synthesis and characterization of [¹²⁵I]2-iodo N-[(S)-{(S)-1-methylpiperidin-2-yl}(phenyl)methyl]3-trifluoromethyl-benzamide as novel imaging probe for glycine transporter 1” (Bioorg Med Chem, 2011).

Calls of active or inactive are those of the source. The rule behind the calls is not given here.

Data set [1] concerns Mus musculus. Kind of data set: In vivo binding affinity to GlyT1 in ddY mouse brain hippocampus at 33.3 kBq, iv after 30 mins in presence of N-Me-SSR504734 2 mg/kg, iv administered 15 mins prior to compound administration relative to control. Further details: dose 2 mg/kg. The conditions noted are these: tested as the 125I-labelled form. Type of data set: functional, organism-based. The essentials:
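Blocking study in male ddY mice (6 weeks, 30–35 g). The blocker (2 mg/kg in 30% DMSO/saline) was injected i.v. 15 min before about 33.3 kBq [125I]tracer i.v.; mice were killed at 30 or 60 min. Brains were divided into cortex, corpus callosum, hippocampus, thalamus, midbrain, medulla and cerebellum, weighed and gamma-counted as % dose/g. Values are mean ± SD, n = 5–6, compared to control by Kruskal–Wallis with Dunn's post-test.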

Data set [2] has as its system Mus musculus. Kind of data set: In vivo binding affinity to GlyT1 in ddY mouse brain striatum at 33.3 kBq, iv after 60 mins in presence of SSR504734 2 mg/kg, iv administered 15 mins prior to compound administration relative to control. In kind it is functional, organism-based. Details: dose 2 mg/kg. The following applies: tested as the 125I-labelled form.
The target in data set [3] is T1, Sodium- and chloride-dependent glycine transporter 1 (Rattus norvegicus) (UniProt P28572).
T1 sequence (whole entry): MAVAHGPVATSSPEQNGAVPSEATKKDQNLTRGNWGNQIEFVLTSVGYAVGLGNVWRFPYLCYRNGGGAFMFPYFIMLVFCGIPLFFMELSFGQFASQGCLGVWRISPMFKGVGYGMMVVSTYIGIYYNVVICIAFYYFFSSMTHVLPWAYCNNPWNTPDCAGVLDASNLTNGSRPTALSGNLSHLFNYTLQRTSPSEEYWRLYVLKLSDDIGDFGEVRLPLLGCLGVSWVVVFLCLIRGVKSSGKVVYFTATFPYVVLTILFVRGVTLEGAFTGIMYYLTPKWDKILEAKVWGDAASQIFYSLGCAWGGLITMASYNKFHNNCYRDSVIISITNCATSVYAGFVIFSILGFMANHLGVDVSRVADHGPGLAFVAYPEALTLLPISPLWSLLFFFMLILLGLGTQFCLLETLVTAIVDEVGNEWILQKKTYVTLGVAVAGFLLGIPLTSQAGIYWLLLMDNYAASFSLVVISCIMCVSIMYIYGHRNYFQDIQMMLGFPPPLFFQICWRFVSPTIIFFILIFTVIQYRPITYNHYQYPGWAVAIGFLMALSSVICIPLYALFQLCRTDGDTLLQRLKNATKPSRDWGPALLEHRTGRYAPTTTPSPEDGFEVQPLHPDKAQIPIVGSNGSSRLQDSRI
Kind of data set: Binding affinity to GlyT1 in rat brain cerebral cortex at 0.03 to 0.04 nM preincubated for 20 mins in binding buffer before compound addition measured after 30 mins by autoradiography in presence of 10 mM GlyT1 substrate glycine relative to control. The conditions noted are these: tested as the 125I-labelled form. Type of data set: tissue-based. The procedure, abridged: (§1)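 Rat brain sagittal sections (20 µm) preincubated 20 min at 25 °C in Tris-HCl buffer pH 7.5 (NaCl, KCl, MgCl2, CaCl2), then 30 min at 25 °C with [125I] tracer (100 kBq, 0.03–0.04 nM) plus competitor (10 µM; glycine 1 or 10 mM). Cold washes, imaging plate 3 days, ROI PSL minus background per mm². % control from ≥triplicate slices, three rats.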

Data set [4] has as its target T1, Sodium- and chloride-dependent glycine transporter 1 (Rattus norvegicus). Description: Binding affinity to GlyT1 in rat brain cerebral cortex at 0.03 to 0.04 nM preincubated for 20 mins in binding buffer before compound addition measured after 30 mins by autoradiography in presence of GlyT1 inhibitor N-Me-SSR504734 relative to control. Type of data set: tissue-based. The following applies: tested as the 125I-labelled form. The essentials:
as §1

The target is the same in data set [5]. Kind of data set: Binding affinity to GlyT1 in rat brain thalamus at 0.03 to 0.04 nM preincubated for 20 mins in binding buffer before compound addition measured after 30 mins by autoradiography in presence of 0.01 mM GlyT2 inhibitor ORG25543 relative to control. Type of data set: tissue-based. The following applies: tested as the 125I-labelled form.
The target is the same in data set [6]. Kind of data set: Binding affinity to GlyT1 in rat brain thalamus at 0.03 to 0.04 nM preincubated for 20 mins in binding buffer before compound addition measured after 30 mins by autoradiography in presence of GlyT1 inhibitor N-Me-SSR504734 relative to control. In kind it is tissue-based. The following applies: tested as the 125I-labelled form.
Data set [7] has the same target. Description: Binding affinity to GlyT1 in rat brain cerebral cortex at 0.03 to 0.04 nM preincubated for 20 mins in binding buffer before compound addition measured after 30 mins by autoradiography in presence of 0.01 mM GlyT1 inhibitor SSR504734 relative to control. Type of data set: tissue-based. The conditions noted are these: tested as the 125I-labelled form. The essentials:
as §1

Data set [8] shares this target. Description: Binding affinity to GlyT1 in rat brain cerebral cortex at 0.03 to 0.04 nM preincubated for 20 mins in binding buffer before compound addition measured after 30 mins by autoradiography in presence of 0.01 mM NMDA receptor glycine site antagonist L-701,324 relative to control. Type of data set: tissue-based. The conditions noted are these: tested as the 125I-labelled form. The essentials:
as §1

The test system of data set [9] is Lung. Description: Drug uptake in ddY mouse lung at 11.1 kBq, iv after 5 min by gamma counting. Type of data set: ADME, organism-based. The conditions noted are these: in vivo. The procedure, abridged:
(§2)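 Male ddY mice (6 weeks, 30–35 g) were given about 11.1 kBq of [125I]tracer in 0.1 mL i.v. via the tail vein. At each time point the animals were killed and organs dissected, weighed and gamma-counted. Uptake is expressed as % injected dose per gram of tissue, mean ± SD, n = 5–6.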

Data set [10] deals with Spleen. Description: Drug uptake in ddY mouse spleen at 11.1 kBq, iv after 0.5 min by gamma counting. Type of data set: ADME, organism-based. The conditions noted are these: in vivo. The procedure, abridged: as §2
Data set [11] concerns Nucleic Acid. Kind of data set: Ratio of drug level in brain to blood in ddY mouse at 11.1 kBq, iv after 180 min by gamma counting. Type of data set: ADME, organism-based. The conditions noted are these: 3 h.
Data set [12] concerns Nucleic Acid. Kind of data set: Ratio of drug level in brain to blood in ddY mouse at 11.1 kBq, iv after 5 min by gamma counting. Type of data set: ADME, organism-based.
The test system of data set [13] is Intestine. Description: Drug uptake in ddY mouse intestine at 11.1 kBq, iv after 0.5 min by gamma counting. In kind it is ADME, organism-based. The conditions noted are these: in vivo. The procedure, abridged:
(§3)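 Male ddY mice (6 weeks, 30–35 g) received about 11.1 kBq [125I]tracer in 0.1 mL i.v. via tail vein. Killed at set times, organs dissected and weighed, radioactivity gamma counted. Reported as % injected dose/g tissue, mean ± SD, n = 5–6.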

Data set [14] concerns the target T2, Sodium- and chloride-dependent glycine transporter 1 (Rattus norvegicus, UniProt P28572).
T2 sequence (P28572 whole entry): T1 sequence (whole entry)
Kind of data set: Binding affinity to GlyT1 in rat cortical brain homogenate after 60 mins by gamma counting. In kind it is tissue-based. The procedure, abridged: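 Saturation binding on washed rat cortical membranes (25 µg protein) with [125I]tracer 0.1–20 nM in TB1 buffer (120 mM NaCl, 2 mM KCl, 1 mM CaCl2, 1 mM MgCl2, 10 mM HEPES, pH 7.5), 60 min at room temperature. Nonspecific binding defined with 10 µM unlabeled ligand. GF/B filtration with ice-cold buffer washes, gamma counting; Kd and Bmax from saturation analysis.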

In data set [15] the test system is Heart. Description: Drug uptake in ddY mouse heart at 11.1 kBq, iv after 30 min by gamma counting. In kind it is ADME, organism-based. The conditions noted are these: in vivo, 0.5 h. The essentials:
as §3

Data set [16] deals with Intestine. Description: Drug uptake in ddY mouse intestine at 11.1 kBq, iv after 30 min by gamma counting. In kind it is ADME, organism-based. The conditions noted are these: in vivo, 0.5 h. The essentials:
as §3

For data set [17], the system named is Spleen. Kind of data set: Drug uptake in ddY mouse spleen at 11.1 kBq, iv after 5 min by gamma counting. In kind it is ADME, organism-based. The conditions noted are these: in vivo. The procedure, abridged: as §2
The subject of data set [18] is Nucleic Acid. Description: Ratio of drug level in brain to blood in ddY mouse at 11.1 kBq, iv after 30 min by gamma counting. In kind it is ADME, organism-based. The conditions noted are these: 0.5 h.
Data set [19] deals with Lung. Description: Drug uptake in ddY mouse lung at 11.1 kBq, iv after 30 min by gamma counting. The following applies: in vivo, 0.5 h. Type of data set: ADME, organism-based. The procedure, abridged: as §2

As for `CN1CCCC[C@H]1[C@@H](NC(=O)c1cccc(C(F)(F)F)c1I)c1ccccc1`, the outcome in data set [1] was Active. Further, in data set [2], the result was inactive. Also, the Activity in data set [3] stood at 43.7%; in data set [4], 37.5%; in data set [5], 99.7%; in data set [6] it was 25.1%; in data set [7], 29.3%; in [8] it was 92.5%.
For `CN1CCCC[C@H]1[C@@H](NC(=O)c1cccc(C(F)(F)F)c1[125I])c1ccccc1`, the Drug uptake in data set [9] stood at 19.3 % ID/g; in data set [10], 0.97 % ID/g; in [13] it was 0.81 % ID/g; in [15], 3.95 % ID/g; in data set [16], 5.76 % ID/g; in data set [17], 5.11 % ID/g. For the same molecule, in [19], the Drug uptake was 17.07 % ID/g. Moreover, the Ratio in data set [11] amounted to 0.85; in data set [12] it was 1.57; in [18] it was 2.46. Also, the Kd in [14] was found to be 1.58 nM.

A word on the Kd: it is the free concentration of one partner at which half of the binding sites on the other are occupied at equilibrium, for simple one-to-one binding. Low values mean a tighter complex, high ones a looser complex.
